Active and inactive are the calls of the source. The calls are words filed in the database; no cut-off is given here.
Assays:
MDA-MB-231 [1] = assay: Cytotoxicity against human MDA-MB-231 cells assessed as decrease in ATP production at 10 uM after 24 to 48 hrs by CellTiter-Glo luminescent assay; assay type: functional, cell-based
MDA-MB-231 [2] = assay: Induction of apoptosis in human MDA-MB-231 cells assessed as mitochondrial membrane disruption by measuring red to green fluorescence ratio at 10 uM after 24 hrs by JC-1 staining based microscopic method relative to control; assay type: functional
Summary of the method: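 Cells exposed for 24 h at 10 µM, then stained with the cationic dye JC-1. Red (aggregate, intact inner membrane) to green (monomer) fluorescence ratio expressed relative to DMSO control. Mean±SEM of three experiments.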

MDA-MB-231 [3] = assay: Cell cycle arrest in human MDA-MB-231 cells at 10 uM after 24 hrs by propidium iodide staining based flow cytometric analysis
MDA-MB-231 [4] = assay: Cytotoxicity against human MDA-MB-231 cells assessed as decrease in cell adherence at 40 uM after 48 hrs by crystal violet staining based assay; assay type: functional
MDA-MB-231 [5] = assay: Induction of apoptosis in human MDA-MB-231 cells at 10 uM after 48 hrs by annexin VFITC/7AAD staining based flow cytometry; assay type: functional, cell-based
Summary of the method: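 Annexin V-FITC/7AAD flow cytometry of cells after 48 h at 10 µM. Quadrants: E4 annexin V only (early apoptotic), E2 dual-stained (late apoptotic), E1 7AAD only, E3 unstained (viable). Compared with DMSO control. Mean±SEM from three experiments.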

MDA-MB-231 [6] = assay: Cytotoxicity against human MDA-MB-231 cells assessed as decrease in cell viability at 40 uM after 48 hrs by crystal violet staining based assay; assay type: functional
MDA-MB-231 [7] = assay: Induction of apoptosis in human MDA-MB-231 cells assessed as increase in caspases 3/7 activity at 10 uM after 48 hrs by Caspase-Glo assay; assay type: functional, cell-based
MDA-MB-231 [8] = assay: Induction of mitochondrial membrane disruption in human MDA-MB-231 cells assessed as mitochondrial cardiolipin level at 14 uM after 24 hrs relative to control; assay type: functional
MDA-MB-231 [9] = assay: Induction of apoptosis in human MDA-MB-231 cells assessed as mitochondrial membrane disruption at 10 uM after 6 hrs by JC-1/Hoechst 33342 staining based fluorescence microscopic assay; assay type: functional, cell-based
Summary of the method: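 Treatment with 10 µM or DMSO for 6 h. Cells were washed twice with serum-free medium, then incubated with JC-1 in serum-free medium at 37°C for 20 min. Hoechst 33342 nuclear counterstain, then fluorescence microscopy of green monomers versus red aggregates.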

SMILES | Activity (MDA-MB-231 [1]) | Activity (MDA-MB-231 [2]) | Activity (MDA-MB-231 [3]) | Activity (MDA-MB-231 [4]) | Activity (MDA-MB-231 [5]) | Activity (MDA-MB-231 [6]) | Activity (MDA-MB-231 [7]) | Activity (MDA-MB-231 [8]) | Activity (MDA-MB-231 [9])
O=C(O)CCCCCCCCCCCCCCCNC(=O)Nc1ccc(F)cc1 | inactive | inactive |  |  |  |  |  |  | 
O=C(O)CCCCCCCCCCCCCCCNC(=O)Nc1ccc(Cl)cc1 | inactive | inactive |  |  |  |  |  |  | 
O=C(O)CCCCCCCCCCCCCCCNC(=O)Nc1ccccc1 | inactive | inactive | inactive | inactive | inactive | inactive | inactive |  | 
CCNC(=O)NCCCCCCCCCCCCCCCC(=O)O | inactive | inactive | inactive |  | inactive |  |  | inactive | 
CNC(=O)c1cc(Oc2ccc(NC(=O)Nc3ccc(Cl)c(C(F)(F)F)c3)cc2)ccn1 |  |  |  |  |  |  |  |  | Active
O=C(O)CCCCCCCCCCCCCCCNC(=O)Nc1ccc(I)cc1 | inactive | inactive |  |  |  |  |  |  | 

From ChEMBL document CHEMBL4017524, “A Novel Arylurea Fatty Acid That Targets the Mitochondrion and Depletes Cardiolipin To Promote Killing of Breast Cancer Cells” (J Med Chem, 2017)
